Reference: ChEMBL document CHEMBL5154645, “Potent Anti-SARS-CoV-2 Activity by the Natural Product Gallinamide A and Analogues via Inhibition of Cathepsin L” (J Med Chem, 2022)
Activity calls are given as the source filed them. No cut-off for these calls is given here.

Columns and labels:
Cathepsin B [1] = molecular target: T1, Cathepsin B (Homo sapiens, UniProt P07858); assay: Inhibition of human recombinant Cathepsin B assessed remaining activity using Z-FR-AMC as substrate incubated for 30 mins by fluorometric assay
Outline: (§1)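 Recombinant human cathepsins: L, B, V and K at 1.11 nM, S at 4.44 nM. Each was preincubated 30 min at 25 °C with 3333 to 0.006 nM compound. Z-FR-AMC was added at 40 μM final. AMC release rate over 0–30 min was compared with DMSO (ex/em 360/460). IC50 from four technical replicates.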

Cathepsin L2 = molecular target: T2, Cathepsin L2 (Homo sapiens, UniProt O60911); assay: Inhibition of human recombinant Cathepsin V assessed remaining activity using Z-FR-AMC as substrate incubated for 30 mins by fluorometric assay; outline: as §1
T2 sequence (O60911 whole entry): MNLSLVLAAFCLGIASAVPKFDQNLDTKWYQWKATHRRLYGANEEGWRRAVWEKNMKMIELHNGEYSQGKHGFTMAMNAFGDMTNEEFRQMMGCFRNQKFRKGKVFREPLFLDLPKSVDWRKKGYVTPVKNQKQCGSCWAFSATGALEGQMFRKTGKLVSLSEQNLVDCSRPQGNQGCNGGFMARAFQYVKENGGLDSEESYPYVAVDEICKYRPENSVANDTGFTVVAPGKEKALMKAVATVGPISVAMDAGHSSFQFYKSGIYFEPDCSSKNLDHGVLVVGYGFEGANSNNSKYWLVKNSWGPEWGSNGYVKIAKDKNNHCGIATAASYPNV

Cathepsin S = Cathepsin S (Homo sapiens, UniProt P25774); assay: Inhibition of human recombinant Cathepsin S assessed remaining activity using Z-FR-AMC as substrate incubated for 30 mins by fluorometric assay; outline: as §1
Cathepsin K = molecular target: T3, Cathepsin K (Homo sapiens, UniProt P43235); assay: Inhibition of human recombinant Cathepsin K assessed remaining activity using Z-FR-AMC as substrate incubated for 30 mins by fluorometric assay; outline: as §1
T3 sequence (P43235 whole entry): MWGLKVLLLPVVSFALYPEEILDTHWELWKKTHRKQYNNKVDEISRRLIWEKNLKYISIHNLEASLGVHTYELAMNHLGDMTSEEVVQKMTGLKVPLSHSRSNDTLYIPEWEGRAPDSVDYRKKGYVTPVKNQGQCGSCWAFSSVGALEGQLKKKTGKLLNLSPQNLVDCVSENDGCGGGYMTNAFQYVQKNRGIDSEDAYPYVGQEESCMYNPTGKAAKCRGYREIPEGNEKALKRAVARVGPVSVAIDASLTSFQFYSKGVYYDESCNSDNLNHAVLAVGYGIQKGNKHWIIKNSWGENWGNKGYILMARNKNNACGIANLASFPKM

SARS-CoV-2 [2] = assay: Antiviral activity against SARS-CoV-2 infected in African green monkey Vero E6 cells assessed as inhibition of viral infection pre incubated for 30 minutes followed by viral infection and measured after 72 hrs by Nucblue dye based fluorometric analysis; type: functional, organism-based; conditions: Severe acute respiratory syndrome coronavirus 2, Vero C1008
Procathepsin L [3] = molecular target: T4, Procathepsin L (Homo sapiens, UniProt P07711); assay: Inhibition of human recombinant Cathepsin L assessed as Kinact using Z-FR-AMC as substrate inubated for 30 mins by fluorometric assay
Outline: (§2)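 Human CatL, human CatB or mouse CatL at 1 nM, at 25 °C in pH 5.5 Na acetate/DTT/EDTA/NaCl buffer. Reactions held 40 μM Z-FR-AMC and 555.56 to 0.01 nM compound, in quadruplicate. Product formation was measured at 6 min intervals for 1 h and normalized to DMSO wells. kobs came from inactivation curves. kinact and KIapp were obtained by nonlinear regression of kobs = kinact[I]/(KIapp + [I]); their ratio was then calculated.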
Target sequence in this assay (P07711 114-333 limits assumed): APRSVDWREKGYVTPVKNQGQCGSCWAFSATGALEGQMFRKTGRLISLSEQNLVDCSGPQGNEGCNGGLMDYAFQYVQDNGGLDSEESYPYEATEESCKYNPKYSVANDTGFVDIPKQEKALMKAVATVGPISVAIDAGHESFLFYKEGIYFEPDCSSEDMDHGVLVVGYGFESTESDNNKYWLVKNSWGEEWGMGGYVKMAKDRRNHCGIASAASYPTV

Cathepsin B [4] = molecular target: T1, Cathepsin B; assay: Inhibition of human recombinant Cathepsin B assessed as Kinact using Z-FR-AMC as substrate inubated for 30 mins by fluorometric assay
[5] = molecular target: T5, Procathepsin L (Mus musculus) (UniProt P06797); assay: Inhibition of mouse Cathepsin L assessed as Kinact using Z-FR-AMC as substrate inubated for 30 mins by fluorometric assay; outline: as §2
T5 sequence (whole entry): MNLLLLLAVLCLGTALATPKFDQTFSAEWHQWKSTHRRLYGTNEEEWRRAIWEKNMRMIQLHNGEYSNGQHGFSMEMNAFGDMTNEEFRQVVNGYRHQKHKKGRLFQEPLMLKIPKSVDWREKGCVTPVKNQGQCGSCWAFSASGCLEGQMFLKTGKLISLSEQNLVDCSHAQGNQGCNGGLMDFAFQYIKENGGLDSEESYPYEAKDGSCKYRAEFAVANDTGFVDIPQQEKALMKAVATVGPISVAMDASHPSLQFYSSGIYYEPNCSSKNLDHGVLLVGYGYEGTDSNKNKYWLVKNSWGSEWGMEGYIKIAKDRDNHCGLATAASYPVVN

Procathepsin L [6] = molecular target: T4, Procathepsin L; assay: Inhibition of human recombinant Cathepsin L assessed as Apparent inhibition constant using Z-FR-AMC as substrate […] by fluorometric assay; conditions: read-out: Ki(app)
Target sequence in this assay (P07711 whole entry): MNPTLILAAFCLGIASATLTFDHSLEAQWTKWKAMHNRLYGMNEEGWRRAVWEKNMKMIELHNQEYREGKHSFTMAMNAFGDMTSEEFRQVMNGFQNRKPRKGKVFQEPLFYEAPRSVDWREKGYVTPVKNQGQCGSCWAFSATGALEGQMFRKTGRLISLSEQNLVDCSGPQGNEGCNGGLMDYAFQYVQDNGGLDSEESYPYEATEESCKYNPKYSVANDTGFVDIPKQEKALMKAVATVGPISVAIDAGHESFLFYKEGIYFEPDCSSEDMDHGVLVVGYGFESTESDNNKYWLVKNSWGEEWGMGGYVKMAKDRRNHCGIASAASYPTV

Cathepsin B [7] = molecular target: T1, Cathepsin B; assay: Inhibition of human recombinant Cathepsin B assessed as Apparent inhibition constant using Z-FR-AMC as substrate inubated for 30 mins by fluorometric assay; conditions: read-out: Ki(app); outline: as §2
Procathepsin L [8] = molecular target: T6, Procathepsin L (Mus musculus, UniProt P06797); assay: Inhibition of mouse Cathepsin L assessed as Apparent inhibition constant using Z-FR-AMC as substrate inubated for 30 mins by fluorometric assay; conditions: read-out: Ki(app); outline: as §2
T6 sequence (P06797 whole entry): T5 sequence (whole entry)

[9] = molecular target: T5, Procathepsin L (Mus musculus); assay: Inhibition of mouse Cathepsin L assessed as ratio of Kinact/Kiapp using Z-FR-AMC as substrate inubated for 30 mins by fluorometric assay; outline: as §2
Vero C1008 = assay: Cytotoxicity against cells African green monkey Vero E6 cells incubated for 24 to 72 hrs by alamar blue assay; type: toxicity, cell-based; conditions: chlorocebus sabaeus, time 24-72 hrs
Outline: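 VeroE6 cells in DMEM with 10% FCS were seeded at 5 × 10^4 per well. After adherence, cells were given varying compound concentrations for 24 or 72 h at 37 °C, 5% CO2. Alamar Blue HS was added for a further 2–4 h. Viability was read as fluorescence at ex/em 560/590 nm.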

SARS-CoV-2 [10] = assay: Anti viral activity against SARS-CoV-2 infected in African green monkey veroE6 assessed as reduction in viral load; type: functional, Severe acute respiratory syndrome coronavirus 2, Vero E6
Cathepsin B [11] = molecular target: T1, Cathepsin B; assay: Inhibition of recombinant human Cathepsin B in African green monkey Vero E6 using Z-Phe-Arg-AMC as substrate for 30 mins by fluorometric assay; type: cell-based
Outline: (§3)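 VeroE6 or A549 cells were lysed by sonication in 50 mM MES pH 6.0 with AEBSF, pepstatin A, EDTA and DTT; protein was quantified by BCA. An equal volume of 50 μM Z-Phe-Arg-AMC was then added. Activity was normalized to 0.2% DMSO wells.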

Cathepsin B [12] = molecular target: T1, Cathepsin B; assay: Inhibition of recombinant human Cathepsin B expressed in huamn A549 using Z-Phe-Arg-AMC as substrate incubated for 30 mins by fluorometric assay; outline: as §3
SARS-CoV-2 [13] = assay: Antiviral activity against SARS-CoV-2 infected in human HEK293 cells expressing TMPRSS2 as inhibition of viral entry; type: functional, organism-based; conditions: Severe acute respiratory syndrome coronavirus 2
SARS-CoV-2 [14] = assay: Antiviral activity against SARS-CoV-2 infected in African green monkey Vero E6 cells assessed as inhibition of viral entry at 0.5 uM pretreated for 30 mins with cells followed by viral infection and measured after 24 hrs post infection by Alexa Fluor 488 and Hoechst dye based fluorescence microscopy; type: functional, organism-based; conditions: Severe acute respiratory syndrome coronavirus 2
Procathepsin L [15] = molecular target: T4, Procathepsin L; assay: Binding affinity to Cathepsin L in African green monkey VeroE6 cell lysates assessed as covalent adducts by quantitative mass spectrometry; type: subcellular; conditions: Vero E6
Outline: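 VeroE6 cells at 80–90% confluence were treated with 10 μM compound for 1 h in triplicate, washed with DPBS, and lysed in 4% sodium deoxycholate buffer. Lysates were digested to peptides and analysed by nanoflow LC-MS/MS. Covalent CatL adducts were identified by targeted MS/MS at 1% FDR.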
Target sequence in this assay (P07711 114-333 limits assumed): as the sequence (P07711 114-333 limits assumed) above

SARS-CoV-2 [16] = assay: Antiviral activity against SARS-CoV-2 infected in human MRC5 cells expressing ACE2/TMPRSS2 assessed as inhibition of viral entry at 32 uM; type: functional, organism-based; conditions: Severe acute respiratory syndrome coronavirus 2
Procathepsin L [17] = molecular target: T4, Procathepsin L; assay: Inhibition of recombinant human Cathepsin L in African green monkey Vero E6 at 20 uM using Z-Phe-Arg-AMC as substrate for 30 mins by fluorometric assay; type: cell-based; outline: as §3
Target sequence in this assay (P07711 114-333 limits assumed): as above

SARS-CoV-2 [18] = assay: Antiviral activity against SARS-CoV-2 infected in Vero E6 cells assessed as inhibition of viral entry at 0.5 uM and measured after 24 hrs post infection by Alexa Fluor 488 and Hoechst dye based fluorescence microscopy; type: functional, organism-based; conditions: Severe acute respiratory syndrome coronavirus 2
SARS-CoV-2 [19] = assay: Synergistic antiviral activity against SARS-CoV-2 infected in human HEK293 cells expressing TMPRSS2 as inhibition of viral entry in presence of Na-famostat mesylate; type: functional, organism-based; conditions: Severe acute respiratory syndrome coronavirus 2
Procathepsin L [20] = molecular target: T4, Procathepsin L; assay: Inhibition of human recombinant Cathepsin L assessed as ratio of Kinact/Kiapp using Z-FR-AMC as substrate inubated for 30 mins by fluorometric assay
Target sequence in this assay (P07711 114-333 limits assumed): as above

Cathepsin B [21] = molecular target: T1, Cathepsin B; assay: Inhibition of human recombinant Cathepsin B assessed as ratio of Kinact/Kiapp using Z-FR-AMC as substrate inubated for 30 mins by fluorometric assay; outline: as §2
Procathepsin L [22] = molecular target: T4, Procathepsin L; assay: Inhibition of human recombinant Cathepsin L assessed enzyme activity using Z-FR-AMC as substrate at 416 nM incubated for 30 mins by fluorometric assay
Outline: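 Recombinant human CatL at 50 pM was incubated with 416 nM compound for […] at 25 °C in 50 mM Na acetate pH 5.5, 5 mM DTT, 0.01% BSA, 1 mM EDTA. An equal volume of 5 μM Z-FR-AMC was then added. Fluorescence was read at 360/460 nm in triplicate wells and normalized to DMSO vehicle wells.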
Target sequence in this assay (P07711 114-333 limits assumed): as above

Cathepsin S, sequence (P25774 whole entry): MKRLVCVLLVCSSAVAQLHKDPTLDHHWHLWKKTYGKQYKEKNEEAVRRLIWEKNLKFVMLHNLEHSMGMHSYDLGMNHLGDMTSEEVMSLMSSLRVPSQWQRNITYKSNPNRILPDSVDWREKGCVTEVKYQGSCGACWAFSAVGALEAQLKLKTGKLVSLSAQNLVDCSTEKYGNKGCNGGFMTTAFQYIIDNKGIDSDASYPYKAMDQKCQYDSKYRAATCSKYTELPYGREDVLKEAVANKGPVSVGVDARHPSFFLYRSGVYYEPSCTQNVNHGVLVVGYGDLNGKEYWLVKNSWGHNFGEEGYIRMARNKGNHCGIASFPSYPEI

SMILES	IC50 (Cathepsin B [1])	IC50 (Cathepsin L2)	IC50 (Cathepsin S)	IC50 (Cathepsin K)	EC50 (SARS-CoV-2 [2])	Kinact (Procathepsin L [3])	Kinact (Cathepsin B [4])	Kinact [5]	Ki (Procathepsin L [6])	Ki (Cathepsin B [7])	Ki (Procathepsin L [8])	Ratio [9]	CC50 (Vero C1008)	Activity (SARS-CoV-2 [16])	Ratio (Procathepsin L [20])	Ratio (Cathepsin B [21])	other results
CC[C@H](C)[C@@H](C(=O)O[C@@H](CC(C)C)C(=O)N[C@@H](CC(C)C)C(=O)N[C@@H](C)/C=C/C(=O)N1C(=O)C=C(OC)[C@@H]1C)N(C)C [GALLINAMIDE A]	7.34 nM	697 nM	0.367 nM	79.6 nM	28 nM	4.75 10^-3/s	6.27 10^-4/s	5.69 10^-3/s	7.95 nM	117 nM	5.29 nM	1.07 10^6/s/M	> 100000 nM	Active			IC90 (SARS-CoV-2 [10]): 88 nM; inhibition (Cathepsin B [11]): Active; inhibition (Cathepsin B [12]): Active; Activity (SARS-CoV-2 [13]): Active; Activity (SARS-CoV-2 [14]): Active; Activity (Procathepsin L [15]): Active; inhibition (Procathepsin L [17]): Active; Activity (SARS-CoV-2 [18]): Active; Activity (SARS-CoV-2 [19]): Active
COC1=CC(=O)N(C(=O)/C=C/[C@H](CCc2ccccc2)NC(=O)[C@H](CC(C)C)NC(=O)[C@H](CC(C)C)NC(=O)[C@H](C(C)C)N(C)C)[C@H]1Cc1c[nH]c2ccccc12	0.149 nM	419 nM	0.224 nM	1.5 nM	920 nM	9.85 10^-3/s	1.89 10^-3/s	9.6 10^-3/s	11.8 nM	238 nM	4.15 nM	2.31 10^6/s/M	> 100000 nM		8.35 10^5/s/M	7.94 10^3/s/M	
COC1=CC(=O)N(C(=O)/C=C/[C@H](C)NC(=O)[C@H](CC(C)C)NC(=O)[C@H](Cc2ccccc2)NC(=O)[C@H](CC(C)C)N(C)C)[C@H]1Cc1c[nH]c2ccccc12																	inhibition (Procathepsin L [22]): 90%
COC1=CC(=O)N(C(=O)/C=C/[C@H](C)NC(=O)[C@H](CCc2ccccc2)NC(=O)[C@H](CC2CCCCC2)NC(=O)[C@H](C(C)C)N(C)C)[C@H]1Cc1c[nH]c2ccccc12	47.6 nM	186 nM	60.3 nM	219 nM	168 nM	5.87 10^-3/s	3.35 10^-3/s	2.24 10^-3/s		347 nM	16.5 nM	1.36 10^5/s/M	> 100000 nM	Active	1.89 10^5/s/M	9.65 10^3/s/M	
COC1=CC(=O)N(C(=O)/C=C/[C@H](C)NC(=O)[C@H](CC(C)C)NC(=O)[C@H](CC(C)C)NC(=O)C2CCN(C)CC2)[C@H]1Cc1c[nH]c2ccccc12	0.416 nM	63.2 nM	0.0149 nM	17.9 nM	> 5000 nM	8.34 10^-3/s	1.7 10^-2/s	3.19 10^-3/s		854 nM	3.95 nM	8.06 10^5/s/M	> 100000 nM		2.9 10^5/s/M	1.99 10^4/s/M	
COC1=CC(=O)N(C(=O)/C=C/[C@H](C)NC(=O)[C@H](CC(C)C)NC(=O)[C@H](CC2CCCCC2)NC(=O)C2CCN(C)CC2)[C@H]1Cc1c[nH]c2ccccc12	0.278 nM	20.6 nM	0.304 nM	0.623 nM	6070 nM	3.47 10^-3/s	2.09 10^-2/s	8.56 10^-3/s	18 nM	861 nM	29.3 nM	2.92 10^5/s/M	> 100000 nM		1.93 10^5/s/M	2.43 10^4/s/M	
